What was measured:
[1] = Basic dissociation constant, pKa of the compound at 10 mM; assay type: physicochemical
[2] = Acidic dissociation constant, pKa of the compound at 10 mM; assay type: physicochemical
[3] = Distribution coefficient, log D of the compound at 10 mM at pH 7.4 by pH-metric method; assay type: physicochemical; conditions: octanol/water
PBMC [4] = test: Inhibition of human PBMC-induced phagocytosis of antibody-opsonized RBC at 5 uM incubated for 1 hr prior to RBC addition measured after 2 hrs by phase-contrast microscopy; assay type: functional
Method in brief: (§1)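 Ficoll-isolated human PBMC cultured overnight (10% FBS, 37 °C, 5% CO2). 7×10^5 cells adhered 1 h on chamber slides, then non-adherent cells removed. Compound or IVIg was added for 1 h, media aspirated, and anti-D-opsonized human R2R2 RBCs added for 2 h. Slides were methanol-fixed and read by phase-contrast, counting ≥100 monocytes for the phagocytosis index. Results are normalized to vehicle (100% phagocytosis). Screen at 5 µM; titration 0.5–100 µM.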

PBMC [5] = test: Induction of apoptosis in human PBMC assessed as apoptotic index at 10 uM after 1 hr by Annexin V/propidium iodide staining-based FACS analysis relative to IVIg; assay type: cell-based; conditions: in the assay text read “relative to vehicle” for “relative to IVIg”
Method in brief: (§2)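 Ficoll-isolated human PBMC cultured overnight in 10% FBS medium, 37 °C, 5% CO2. After 1 h adherence, non-adherent cells removed, and the rest were exposed to compound at 10 and 100 µM for 1 h. Cells were then scraped and stained with Annexin V-APC plus PI (1 µg/mL) for flow cytometry. AI = fold increase in % apoptotic cells (Annexin V+ and Annexin V+/PI+) over vehicle.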

PBMC [6] = test: Induction of apoptosis in human PBMC assessed as apoptotic index at 100 uM after 1 hr by Annexin V/propidium iodide staining-based FACS analysis relative to IVIg; assay type: cell-based; conditions: in the assay text read “relative to vehicle” for “relative to IVIg”; method in brief: as §2
PBMC [7] = test: Inhibition of human PBMC-induced phagocytosis of antibody-opsonized RBC incubated for 1 hr prior to RBC addition measured after 2 hrs by phase-contrast microscopy; assay type: functional, cell-based; method in brief: as §1

Row | SMILES | pKa at 10000 µM [1] | pKa at 10000 µM [2] | logD at 10000 µM [3] | inhibition at 5 µM (PBMC [4]) | Ratio (PBMC [5]) | Ratio (PBMC [6]) | IC50 (PBMC [7])
1 | Cc1nn(-c2ccccc2)c(S)c1C(=O)c1ccccc1 | 2.9 | 10.3 | -0.3 | 0% | 2 | 1.6 | 
2 | Cc1nn(-c2ccccc2)c(SSc2c(C(=O)c3ccccc3)c(C)nn2-c2ccccc2)c1C(=O)c1ccccc1 | 3.2 |  | 8 | 32% | 0.8 | 1 | 
3 | Cc1cc(SSc2cc(C)nn2-c2ccccc2)n(-c2ccccc2)n1 | 4.8 |  | 3.2 | 45% | 1 | 5.4 | 
4 | Cc1cc(CCc2cc(C)nn2-c2ccccc2)n(-c2ccccc2)n1 | 2.5 |  | 1.3 | 14% | 1 | 0.9 | 
5 | Cc1cc(COc2cc(C)nn2-c2ccccc2)n(-c2ccccc2)n1 | 2.7 |  | 2.2 | 16% | 1.1 | 0.9 | 
6 | Cc1cc(CNCc2cc(C)nn2-c2ccccc2)n(-c2ccccc2)n1 | 2.2 |  | 5 | 20% | 1.1 | 0.9 | 
7 | Cc1cc(OCCOc2cc(C)nn2-c2ccccc2)n(-c2ccccc2)n1 | 2.2 |  | -1.6 | 4% | 1 | 1 | 
8 | Cc1cc(Oc2c(N)c(C)nn2-c2ccccc2)n(-c2ccccc2)n1 | 3.4 |  | 4 | 2% | 1.2 | 1 | 
9 | Cc1cc(COc2cc(C)nn2-c2ccc([N+](=O)[O-])cc2)n(-c2ccccc2)n1 | 2 |  | 3.7 | 16% | 0.8 | 0.8 | 
10 | Cc1cc(COc2cc(C)nn2-c2ccccc2)n(Cc2ccccc2)n1 | 2.1 |  | 5.3 | 0% | 1.1 | 1 | 
11 | Cc1cc(OCc2cc(C)nn2-c2ccccc2)n(CC2CCCCC2)n1 | 3.6 |  | 4.3 | 45% | 1 | 1.1 | 
12 | Cc1cc(COc2cc(C)nn2C2CCCC2)n(-c2ccccc2)n1 | 2.7 |  | 1.7 | 17% | 0.9 | 1.2 | 
13 | Cc1cc(OCc2cc(C)nn2-c2ccccc2)n(CCN)n1 | 2.5 |  | 5 | 33% | 1.1 | 1 | 
14 | Cc1cc(OCc2cc(C)nn2-c2ccccc2)n(CC(=O)O)n1 | 7.3 | 3.4 | 1.2 | 10% | 1.1 | 1.2 | 
15 | Cc1cc(OCc2cc(C)nn2-c2ccccc2)[nH]n1 | 2.4 | 12.5 | 2.9 | 6% | 1 | 1 | 
16 | Cc1cc(O)n(Cc2cc(C)nn2-c2ccccc2)n1 | 2.3 | 8.4 | 4.3 | 58% | 1.2 | 1.3 | 14 µM
17 | Cc1cc(OCC2CCCN2Cc2ccccc2)n(-c2ccccc2)n1 (stereo unspecified) | 2.4 |  | 4.5 | 15% | 1.1 | 0.9 | 
18 | Cc1nn(-c2ccccc2)c(S)c1C(=O)c1ccno1 |  |  |  |  |  |  | 250 µM
